Assay results reported in ChEMBL document CHEMBL3244034, “Semisynthetic cephalosporins. Synthesis and structure-activity relationships of 7-(1-pyrryl)- and 7-(1-indolyl)acetamidocephalosporin derivatives” (1978).
In brackets after ≈: the same amount, converted by molar mass. Activity calls are given as the source filed them. The rule behind the calls is not given here.

Key:
[1] = test system: Staphylococcus aureus; assay: Antibacterial activity against benzylpenicillin-resistant Staphylococcus aureus after 17 hrs by serial two fold dilution method; format: functional
Summary of the method: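 Agar dilution MIC. Compound was serially diluted twofold in Mueller-Hinton agar. The surface was inoculated with a diluted 18-24-h broth culture […]. Plates were incubated 17 h at 37 °C. MIC was taken as the lowest concentration giving complete or virtually complete inhibition of visible growth.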

[2] = test system: Staphylococcus aureus; assay: Antibacterial activity against Staphylococcus aureus after 17 hrs by serial two fold dilution method; format: functional
Summary of the method: (§1)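 Agar dilution MIC: compound serially diluted twofold in Mueller-Hinton agar. Plate surfaces were inoculated with a suitably diluted 18-24-h broth culture and incubated 17 h at 37 °C. MIC was read as the lowest concentration giving complete or virtually complete inhibition of visible growth.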

[3] = test system: Staphylococcus epidermidis; assay: Antibacterial activity against Staphylococcus epidermidis after 17 hrs by serial two fold dilution method; format: functional; summary of the method: as §1
[4] = test system: Enterococcus faecalis; assay: Antibacterial activity against Staphylococcus faecalis after 17 hrs by serial two fold dilution method; format: functional; summary of the method: as §1
[5] = test system: Streptococcus pneumoniae; assay: Antibacterial activity against Streptococcus pneumoniae after 17 hrs by serial two fold dilution method; format: functional; summary of the method: as §1
[6] = test system: Streptococcus pyogenes; assay: Antibacterial activity against Streptococcus pyogenes after 17 hrs by serial two fold dilution method; format: functional; summary of the method: as §1
[7] = test system: Klebsiella aerogenes; assay: Antibacterial activity against Enterobacter aerogenes after 17 hrs by serial two fold dilution method; format: functional
[8] = test system: Escherichia coli; assay: Antibacterial activity against Escherichia coli after 17 hrs by serial two fold dilution method; format: functional; summary of the method: as §1
[9] = test system: Klebsiella pneumoniae; assay: Antibacterial activity against Klebsiella pneumoniae after 17 hrs by serial two fold dilution method; format: functional; summary of the method: as §1
[10] = test system: Proteus mirabilis; assay: Antibacterial activity against Proteus mirabilis after 17 hrs by serial two fold dilution method; format: functional; summary of the method: as §1
[11] = test system: Proteus vulgaris; assay: Antibacterial activity against Proteus vulgaris after 17 hrs by serial two fold dilution method; format: functional; summary of the method: as §1
[12] = test system: Providencia stuartii; assay: Antibacterial activity against Providencia stuartii after 17 hrs by serial two fold dilution method; format: functional; summary of the method: as §1
[13] = test system: Pseudomonas aeruginosa; assay: Antibacterial activity against Pseudomonas aeruginosa after 17 hrs by serial two fold dilution method; format: functional; summary of the method: as §1
[14] = test system: Salmonella; assay: Antibacterial activity against Salmonella schottmuelleri after 17 hrs by serial two fold dilution method; format: functional; summary of the method: as §1
[15] = test system: Staphylococcus aureus; assay: Antibacterial activity against benzylpenicillin-resistant Staphylococcus aureus infected in sc dosed CD1 mouse assessed as host survival administered 1 and 4 hrs after infection measured on day 4; format: functional
Summary of the method: (§2)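 Male albino CD-1 mice, 20 (± 1) g, infected intraperitoneally with a bacterial suspension giving uniformly lethal infection. Groups of ten mice were treated subcutaneously with antibiotic at 1 and 4 h post-infection. Survival over 4 days was recorded.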

[16] = test system: Escherichia coli; assay: Antibacterial activity against Escherichia coli infected in sc dosed CD1 mouse assessed as host survival administered 1 and 4 hrs after infection measured on day 4; format: functional; summary of the method: as §2
[17] = test system: Klebsiella pneumoniae; assay: Antibacterial activity against Klebsiella pneumoniae infected in sc dosed CD1 mouse assessed as host survival administered 1 and 4 hrs after infection measured on day 4; format: functional; summary of the method: as §2
[18] = test system: Proteus mirabilis; assay: Antibacterial activity against Proteus mirabilis infected in sc dosed CD1 mouse assessed as host survival administered 1 and 4 hrs after infection measured on day 4; format: functional; summary of the method: as §2
[19] = test system: Salmonella; assay: Antibacterial activity against Salmonella schottmuelleri infected in sc dosed CD1 mouse assessed as host survival administered 1 and 4 hrs after infection measured on day 4; format: functional; summary of the method: as §2
[20] = test system: Neisseria gonorrhoeae; assay: Antibacterial activity against Neisseria gonorrhoeae after 17 hrs by serial two fold dilution method; format: functional, organism-based
[21] = test system: Haemophilus influenzae; assay: Antibacterial activity against Haemophilus influenzae after 17 hrs by serial two fold dilution method; format: functional, organism-based
[22] = test system: Bacteroides fragilis; assay: Antibacterial activity against Bacteroides fragilis after 17 hrs by serial two fold dilution method; format: functional, organism-based
[23] = test system: Fusobacterium varium; assay: Antibacterial activity against Fusobacterium varium after 17 hrs by serial two fold dilution method; format: functional, organism-based
[24] = test system: Streptococcus pyogenes; assay: Antibacterial activity against Streptococcus pyogenes infected in po dosed CD1 mouse assessed as host survival administered 1 and 4 hrs after infection measured on day 4; format: functional
[25] = test system: Enterobacter cloacae; assay: Antibacterial activity against Enterobacter cloacae after 17 hrs by serial two fold dilution method; format: functional
[26] = test system: Streptococcus pyogenes; assay: Antibacterial activity against Streptococcus pyogenes infected in sc dosed CD1 mouse assessed as host survival administered 1 and 4 hrs after infection measured on day 4; format: functional; summary of the method: as §2

SMILES | MIC [1] [µg/mL] | MIC [2] [µg/mL] | MIC [3] [µg/mL] | MIC [4] [µg/mL] | MIC [5] [µg/mL] | MIC [6] [µg/mL] | MIC [7] [µg/mL] | MIC [8] [µg/mL] | MIC [9] [µg/mL] | MIC [10] [µg/mL] | MIC [11] [µg/mL] | MIC [12] [µg/mL] | MIC [13] [µg/mL] | MIC [14] [µg/mL] | ED50 [15] [mg/kg] | ED50 [16] [mg/kg] | ED50 [17] [mg/kg] | ED50 [18] [mg/kg] | ED50 [19] [mg/kg] | MIC [25] [µg/mL] | further results
Cc1nnc(SCC2=C(C(=O)O)N3C(=O)[C@@H](NC(=O)Cn4cnnn4)[C@H]3SC2)s1 [CEFAZOLIN] | 0.4 (≈ 0.88 µM) | 0.2 (≈ 0.44 µM) | 0.8 (≈ 1.76 µM) | > 100 | 0.1 (≈ 0.22 µM) | 0.1 (≈ 0.22 µM) | > 50 | 0.8 (≈ 1.76 µM) | 1.6 (≈ 3.52 µM) | 6.2 (≈ 13.6 µM) | > 100 | > 50 | > 100 | 1.6 (≈ 3.52 µM) | 22 | 0.6 | 42 | 79 | 2.2 | – | Activity [20]: inactive; Activity [21]: inactive; Activity [22]: inactive; Activity [23]: inactive; ED50 [24]: 1.8 mg/kg
Cc1nnc(SCC2=C(C(=O)O)N3C(=O)[C@@H](NC(=O)Cn4cccc4C=O)[C@H]3SC2)s1 | 0.8 (≈ 1.67 µM) | 0.4 (≈ 0.834 µM) | 1.6 (≈ 3.34 µM) | > 100 | 0.2 (≈ 0.417 µM) | 0.2 (≈ 0.417 µM) | > 100 | 50 (≈ 104 µM) | 50 (≈ 104 µM) | 100 (≈ 209 µM) | > 100 | > 100 | > 100 | 12.5 (≈ 26.1 µM) | – | – | – | – | – | > 100 | –
CC1=C(C(=O)O)N2C(=O)[C@@H](NC(=O)Cn3ccc4ccccc43)[C@H]2SC1 | 3.1 (≈ 8.35 µM) | 1.6 (≈ 4.31 µM) | 6.2 (≈ 16.7 µM) | > 100 | 1.6 (≈ 4.31 µM) | 0.8 (≈ 2.15 µM) | > 100 | > 100 | > 100 | > 100 | > 100 | > 100 | > 100 | > 100 | – | – | – | – | – | > 100 | –
Cn1nnnc1SCC1=C(C(=O)O)N2C(=O)[C@@H](NC(=O)Cn3ccc4ccccc43)[C@H]2SC1 | 0.2 (≈ 0.412 µM) | 0.1 (≈ 0.206 µM) | 0.4 (≈ 0.824 µM) | > 100 | – | 0.05 (≈ 0.103 µM) | 50 (≈ 103 µM) | 12.5 (≈ 25.7 µM) | 12.5 (≈ 25.7 µM) | 50 (≈ 103 µM) | > 100 | 25 (≈ 51.5 µM) | > 100 | 6.2 (≈ 12.8 µM) | – | – | – | – | – | 50 (≈ 103 µM) | –
CC(=O)OCC1=C(C(=O)O)N2C(=O)[C@@H](NC(=O)Cc3cccs3)[C@H]2SC1 [CEPHALOTHIN] | 0.4 (≈ 1.01 µM) | 0.1 (≈ 0.252 µM) | 0.4 (≈ 1.01 µM) | 100 (≈ 252 µM) | 0.1 (≈ 0.252 µM) | 0.1 (≈ 0.252 µM) | > 50 | 6.2 (≈ 15.6 µM) | 3.1 (≈ 7.82 µM) | 6.2 (≈ 15.6 µM) | > 100 | 100 (≈ 252 µM) | > 100 | 0.8 (≈ 2.02 µM) | – | – | – | – | – | > 100 | –
Cn1nnnc1SCC1=C(C(=O)O)N2C(=O)[C@@H](NC(=O)Cn3cccc3)[C@H]2SC1 | 0.8 (≈ 1.84 µM) | 0.4 (≈ 0.919 µM) | 1.6 (≈ 3.67 µM) | > 100 | 0.1 (≈ 0.23 µM) | 0.1 (≈ 0.23 µM) | 25 (≈ 57.4 µM) | 0.8 (≈ 1.84 µM) | 1.6 (≈ 3.67 µM) | 6.2 (≈ 14.2 µM) | > 100 | 6.2 (≈ 14.2 µM) | > 100 | 0.4 (≈ 0.919 µM) | 72 | 2.5 | 67 | 100 | 2.5 | 6.2 (≈ 14.2 µM) | ED50 [26]: 2.3 mg/kg; Activity [20]: inactive; Activity [21]: inactive; Activity [22]: inactive; Activity [23]: inactive
